Source: ChEMBL document CHEMBL1141606, “7-Azaindole derivatives as potential partial nicotinic agonists” (Bioorg Med Chem Lett, 2008)
One block for each compound: values may come before it. Activity calls are given as the source filed them. No cut-off for these calls is given here.

How the values were obtained:
[1] = target: T1, Neuronal acetylcholine receptor; alpha4/beta2 (Rattus norvegicus) (UniProt P09483+P12390); assay: Agonist activity at alpha4beta2 nAChR in rat striatal membranes assessed as effect on [3H]dopamine release; format: functional; settings: Striatum, Slice, in the assay text read “striatal slices” for “striatal membranes”
In short: (§1)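 Rat striatal slices were used for [3H]dopamine release. Test compound was added with the K+ pulse for 5 min, at 10 nM (t = 50 min) and 1 µM (t = 90 min). […] In parallel runs, mecamylamine (0.1 µM) or DHβE (1 µM) sensitivity was read as percent inhibition of evoked release.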

[2] = target: T2, Neuronal acetylcholine receptor; alpha4/beta2 (Rattus norvegicus, UniProt P09483+P12390); assay: (§2) Displacement of [3H]cytisine from alpha-4-beta-2 nAChR in rat brain membrane; format: cell membranes
T2 sequence (P09483 whole entry): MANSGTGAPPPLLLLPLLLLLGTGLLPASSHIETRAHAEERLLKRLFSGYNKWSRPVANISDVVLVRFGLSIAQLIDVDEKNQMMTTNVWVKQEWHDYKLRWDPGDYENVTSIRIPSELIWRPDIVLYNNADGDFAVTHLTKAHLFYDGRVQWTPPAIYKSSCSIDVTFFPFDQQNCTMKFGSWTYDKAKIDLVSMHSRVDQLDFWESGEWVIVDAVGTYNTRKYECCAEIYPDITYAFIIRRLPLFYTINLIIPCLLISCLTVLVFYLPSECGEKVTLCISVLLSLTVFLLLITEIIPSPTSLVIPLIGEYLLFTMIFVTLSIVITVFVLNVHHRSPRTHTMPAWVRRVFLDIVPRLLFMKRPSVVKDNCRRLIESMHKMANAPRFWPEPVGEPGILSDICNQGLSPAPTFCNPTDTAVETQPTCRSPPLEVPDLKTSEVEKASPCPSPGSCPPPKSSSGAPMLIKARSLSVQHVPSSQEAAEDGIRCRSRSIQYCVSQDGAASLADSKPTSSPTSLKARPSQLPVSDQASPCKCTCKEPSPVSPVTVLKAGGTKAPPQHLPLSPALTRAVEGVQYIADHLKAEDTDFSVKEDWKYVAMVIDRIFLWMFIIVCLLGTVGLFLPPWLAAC
T2 sequence (P12390 whole entry): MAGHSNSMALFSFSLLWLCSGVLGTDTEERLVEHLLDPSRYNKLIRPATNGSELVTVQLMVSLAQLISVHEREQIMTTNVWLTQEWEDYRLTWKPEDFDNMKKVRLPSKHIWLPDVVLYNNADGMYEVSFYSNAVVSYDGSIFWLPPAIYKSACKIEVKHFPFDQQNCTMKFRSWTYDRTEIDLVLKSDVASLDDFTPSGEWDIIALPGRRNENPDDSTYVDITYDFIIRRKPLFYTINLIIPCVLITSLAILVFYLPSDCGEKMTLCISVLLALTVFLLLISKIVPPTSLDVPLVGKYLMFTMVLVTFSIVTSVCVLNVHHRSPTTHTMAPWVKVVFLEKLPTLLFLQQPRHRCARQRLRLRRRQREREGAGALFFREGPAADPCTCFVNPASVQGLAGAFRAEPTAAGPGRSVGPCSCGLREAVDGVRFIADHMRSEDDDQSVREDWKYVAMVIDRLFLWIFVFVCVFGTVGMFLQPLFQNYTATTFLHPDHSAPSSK
In short: (§3)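 Competition binding against [3H]cytisine on rat brain membranes at a contract lab, following a published nicotinic binding protocol. Affinity reported as Ki.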

[3] = target: T2, Neuronal acetylcholine receptor; alpha4/beta2; assay: Displacement of [3H]L-nicotine from alpha-4-beta-2 nAChR in rat cerebral cortex; format: tissue-based
[4] = target: T1, Neuronal acetylcholine receptor; alpha4/beta2 (Rattus norvegicus); assay: Agonist activity at alpha-4-beta-2 nAChR in rat striatal membranes assessed as effect on [3H]dopamine release relative to nicotine; format: functional; settings: Striatum, Slice, in the assay text read “striatal slices” for “striatal membranes”; in short: as §1
[5] = Metabolic stability in human liver; format: ADME, tissue-based
In short: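 In vitro incubation with human liver homogenate; metabolic stability expressed as half-life (t1/2, min).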

[6] = Oral bioavailability in rat; format: ADME, organism-based; settings: in vivo
In short: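 Rat pharmacokinetic study with both intravenous and oral dosing; oral bioavailability (%) derived by comparing the two routes.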

[7] = Ratio of drug level in brain to plasma in po dosed rat; format: ADME, organism-based
In short: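 Rat iv/po pharmacokinetic study. Drug levels were measured in brain (ng/g) and plasma (ng/ml) after oral administration, and the brain-plasma ratio was derived from them.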

[8] = Drug level in po dosed rat brain; format: ADME, organism-based; design: route oral
In short: (§4)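 Rats dosed orally; drug concentrations at Cmax measured in brain tissue (ng/g) and in plasma (ng/ml).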

[9] = Drug level in po dosed rat plasma; format: ADME, organism-based; design: route oral; in short: as §4
[10] = target: T1, Neuronal acetylcholine receptor; alpha4/beta2 (Rattus norvegicus); assay: Antagonist activity at alpha-4-beta-2 nAChR in rat striatal slices assessed as blockade of nicotine-induced [3H]dopamine release at 10 uM; design: scale not given: the % may be the effect or the level left; settings: Striatum, Slice
[11] = target: T1, Neuronal acetylcholine receptor; alpha4/beta2 (Rattus norvegicus); assay: as §2; format: cell membranes; in short: as §3

Activity [1]: Active
SMILES: c1cnc2[nH]c(C3CCNC3)cc2c1 (configuration not stated)

SMILES: c1cnc2[nH]cc(C3CCCNC3)c2c1 (configuration not stated)
Ki [2]: 2950 nM

SMILES: CN1CCC[C@@H]1Cc1cc2cccnc2[nH]1
Ki [2]: 2510 nM

SMILES: CN[C@@H](C)C/C=C/c1cncc(OC)c1
Ki [3]: 11 nM

Activity [1]: Active | Activity [4]: 62% | half-life [5]: 266 min | bioavailability [6]: 11.3% | Kp [7]: 3.7 | Cmax [8]: 280 ng/g | Cmax [9]: 120 ng/mL | Activity [10]: 70%
SMILES: c1cnc2[nH]c(C[C@H]3CCCN3)cc2c1

SMILES: c1cnc2[nH]c(C3CCCNC3)cc2c1 (single isomer, unassigned; (-))
Ki [2]: 2000 nM

SMILES: Clc1ccc2cc(C3CCCNC3)[nH]c2n1 (single isomer, unassigned; (-))
Activity [11]: inactive

SMILES: Clc1ccnc2[nH]c(C3CCCNC3)cc12 (configuration not stated)
Activity [11]: inactive

SMILES: Clc1ccc2cc(C[C@@H]3CCCN3)[nH]c2n1
Ki [2]: 3720 nM

SMILES: Clc1ccc2cc(C3CCCNC3)[nH]c2n1 (racemic)
Activity [11]: inactive

SMILES: Brc1ccc2cc(C[C@H]3CCCN3)[nH]c2n1
Ki [2]: 691 nM

Ki [2]: 10 nM | half-life [5]: 134 min
SMILES: Br.c1cnc2[nH]c(C3CCNC3)cc2c1 (configuration not stated)

SMILES: Brc1ccc2cc(C[C@@H]3CCCN3)[nH]c2n1
Activity [11]: inactive

Ki [2]: 16 nM
SMILES: c1cnc2[nH]c(C3CCNC3)cc2c1 (racemic)

SMILES: Fc1ccc2cc(C[C@@H]3CCCN3)[nH]c2n1
Ki [2]: 2000 nM

SMILES: Fc1ccc2cc(C[C@H]3CCCN3)[nH]c2n1
Ki [2]: 316 nM

SMILES: c1cnc2[nH]c(C3CCCNC3)cc2c1 (single isomer, unassigned; (+))
Activity [11]: inactive

SMILES: Clc1ccc2cc(C[C@H]3CCCN3)[nH]c2n1
Ki [2]: 147 nM

Ki [2]: 2750 nM
SMILES: c1cnc2[nH]c(C[C@@H]3CCCN3)cc2c1

SMILES: Clc1ccc2cc(C3CCCNC3)[nH]c2n1 (single isomer, unassigned; (+))
Ki [2]: 3460 nM

SMILES: Clc1ccc2c(C3CCCNC3)c[nH]c2n1 (configuration not stated)
Ki [2]: 2950 nM

Activity [11]: inactive
SMILES: COc1ccc2cc(C[C@H]3CCCN3)[nH]c2n1

Ki [2]: 251 nM
SMILES: c1cnc2[nH]c(C3CCNC3)cc2c1 (single isomer, unassigned; (-))

SMILES: CN1CCC[C@H]1Cc1cc2cccnc2[nH]1
Ki [2]: 691 nM
